According to ChEMBL document CHEMBL4382263, “Spirostaphylotrichin X from a Marine-Derived Fungus as an Anti-influenza Agent Targeting RNA Polymerase PB2” (J Nat Prod, 2018):
Calls of active or inactive are those of the source. No cut-off for these calls is given here.

Key:
[1] = system: Influenza A virus (A/Puerto Rico/8/1934(H1N1)); experiment: Inhibition of RNA polymerase in Influenza A virus (A/PR/8/34(H1N1)) infected in human 293T cells harboring pPol1-Fluc at 10 uM after 24 hrs by luciferase reporter gene assay; assay type: cell-based
How it was run: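 293T cells transfected with 50 ng pPolI-Fluc reporter. After 5 h, infected with PR8 at different titres for 1 h. Then given DMEM/10% FBS with 10 μM compound or 0.1% DMSO; luciferase measured in lysates after 24 h.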

Influenza A virus = experiment: Antiviral activity against Influenza A virus (A/PR/8/34(H1N1)) harboring neuraminidase H274Y mutant infected in MDCK cells assessed as reduction in virus-induced cytopathic effect by MTT assay; assay type: functional, organism-based, A/Puerto Rico/8/1934(H1N1)
How it was run: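 MTT-based cytopathic-effect reduction assay in MDCK cells. Run in triplicate; IC50 reported as mean ± SD.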

For CC/C=C1/C=CC(=O)[C@@H](O)[C@]12C(=O)N(OC)[C@@](C)(OC)[C@@H]2O, the inhibition [1] was “Active” and the IC50 (Influenza A virus) was 1200 nM.
